Assay outcomes from PubChem BioAssay.
AI-2 QS mod: Vibrio harveyi AI-2 quorum sensing modulators, primary screen, JMH597 strain, luminescence/OD600 ratio; Vibrio harveyi JMH597 AI-2 luminescence/OD600 ratio, 9 h; stronger effect = lower value; strain lacks LuxN and CqsS sensors; 0 = neutral-control median; hit rate 0.4% among 300,000; activity change, % at 7.5 µM; in the data active means activity change below about -75%, passing the limit was not always enough; inconclusive means no clear call, values can overlap the other calls;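 further: luminescence divided by OD600 gain over 9 h not by final OD600 alone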
UBC13 inh: UBC13 polyubiquitin chain formation inhibitors, primary screen, biochemical, TR-FRET, uHTS | inhibition, % at 20 µM | hit rate 0.47% among 330,000 | AID 485273, 2010; in the data active means inhibition above about 45%, passing the limit was not always enough; inconclusive means no clear call, values can overlap the other calls
Target sequence (P61088 whole entry, looked up): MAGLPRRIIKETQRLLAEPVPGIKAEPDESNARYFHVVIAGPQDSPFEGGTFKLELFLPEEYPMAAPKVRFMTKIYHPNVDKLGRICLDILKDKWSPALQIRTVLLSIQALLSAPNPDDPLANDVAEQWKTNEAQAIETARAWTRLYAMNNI
T cruzi inh: inhibitors of intracellular T. cruzi growth, primary screen, luminescence, NIH3T3 host cells; T. cruzi beta-gal in NIH3T3, 90 h; inhibition, % (no concentration beside the values); hit rate 1.4% among 300,000;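 active means mean inhibition across valid replicates above about 55%, limit read from the data; inconclusive means mean below that limit but half or more replicates reach it; inactive means mean below it, under half of replicates reach it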;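 further: signal also drops with host cell toxicity which is not excluded here; 0% = plate median of DMSO wells and 100% = zero luminescence signal; higher percent means less beta-gal luminescence so fewer parasites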
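System – NIH/3T3 host cells with β-galactosidase reporter T. cruzi · Doses – single 50 nL compound addition per well in DMSO · Reagent – 5000 T. cruzi trypomastigotes/well · Medium – Low-serum DMEM with 2% FBS · Timing – ≥90 h infection period, 3 h prior cell attachment · Evaluation – parasite load inhibition, % · Technique – GalScreen luminescence, 60 min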
PP1 inh: PP1-alpha phosphatase inhibitors, primary screen, counter-screen for PP5 inhibitor project, biochemical, fluorescence, OMFP substrate, single point. hit rate 0.9% among 320,000. Serine/threonine-protein phosphatase PP1-alpha catalytic subunit (Homo sapiens), P62136. purified PP1alpha. inhibition, % at 6.7 µM;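 active means inhibition above the mean inhibition of all tested compounds plus 3 SD, computed separately for each screening campaign, cut at about 15% in these data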
Target sequence (P62136 whole entry, looked up): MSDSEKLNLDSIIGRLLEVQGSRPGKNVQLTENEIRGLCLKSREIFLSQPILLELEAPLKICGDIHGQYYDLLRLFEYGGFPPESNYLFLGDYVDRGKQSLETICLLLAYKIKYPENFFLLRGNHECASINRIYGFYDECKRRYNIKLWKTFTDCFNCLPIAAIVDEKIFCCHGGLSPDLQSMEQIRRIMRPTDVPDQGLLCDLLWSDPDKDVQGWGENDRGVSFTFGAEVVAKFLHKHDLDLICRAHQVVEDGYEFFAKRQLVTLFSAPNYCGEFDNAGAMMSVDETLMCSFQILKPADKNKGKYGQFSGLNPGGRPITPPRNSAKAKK
pCIP destab: p/CIP-EGFP fusion destabilizers, primary screen, fluorescence, F442A cells; 16 h; Q05BA5; decrease of EGFP signal, % at 10 µM; hit rate 0.01% among 290,000; AID 1984, 2009;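 active means EGFP signal decrease of at least 30% at 10 µM or well 3 SD below plate mean, unless failing retest; inactive means the rest, including hits failing retest or dose response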
JMH597 growth rt: Vibrio harveyi growth inhibition, confirmation, counter-screen for AI-2 quorum sensing project, JMH597 strain, OD600 absorbance. shares compounds with AI-2 QS mod. 9 h; lacks LuxN and CqsS sensors. growth inhibition, % at 7.5 µM. hit rate 1% among 750. AID 2726, 2010;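 active means every replicate shows growth inhibition above 50%; inconclusive means at least half, but not all, replicates pass that cutoff; inactive means fewer than half of replicates pass it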
BB721 const-QS lum: luminescence inhibition in constitutive-on V. harveyi, confirmation, counter-screen for LuxS inhibitor project, strain BB721, luminescence readout; inhibition, % at 7.5 µM; Vibrio harveyi BB721 luminescence, 9 h; shares compounds with AI-2 QS mod; hit rate 95% among 750; AID 2727, 2010;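 active means inhibition above about 80% in every replicate, not just on average, limit read from the data; inconclusive means at least half of replicates past the limit, but not all; inactive means fewer than half of replicates past the limit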
BB721 growth: growth inhibition of V. harveyi BB721, confirmation, cytotoxicity control for AI-2 quorum sensing inhibitors, strain BB721, absorbance OD600; hit rate 3% among 750; shares compounds with AI-2 QS mod; Vibrio harveyi BB721 growth, 9 h; AID 2728, 2010; growth inhibition, % at 7.5 µM;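 active means every replicate shows growth inhibition above 50%; inconclusive means at least half but not all replicates above 50% inhibition; inactive means under half of replicates above 50% inhibition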
JMH597 AI-2 mod: Vibrio harveyi AI-2 signaling luminescence modulation – JMH597 strain, confirmation | hit rate 97% among 750 | inhibition, % at 7.5 µM | AID 2736, 2010 | Vibrio harveyi JMH597 AI-2 quorum sensing luminescence, 9 h; luxN and CqsS knockout, AI-2 only | shares compounds with AI-2 QS mod;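 active means every replicate shows more than 75% inhibition of signal versus neutral control wells; inconclusive means half to three quarters of replicates exceed 75% inhibition; inactive means fewer than half of replicates exceed 75% inhibition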
Numbers without * were called inactive; u = inconclusive; x = not tested or not shown. Sampled rows, rich in hits. Any-hit rate of the full collection: about 2.8%.

SMILES	AI-2 QS mod	UBC13 inh	T cruzi inh	PP1 inh	pCIP destab	JMH597 growth rt	BB721 const-QS lum	BB721 growth	JMH597 AI-2 mod
CCCSc1nsc(NC(=O)c2cccnc2OCC)n1	-95*	10	6	4	-7	69	100*	-25	100*
O=C(COc1cccc(C(F)(F)F)c1)Nc1ccc2[nH]ncc2c1	-79*	3	-11	-3	-8	11	87*	2	91*
Cc1cc(Br)ccc1OCCCCN1CCCCC1	2	13	64*	-1	-15	x	x	x	x
C#C[C@]1(O)CC[C@H]2[C@@H]3CCc4cc(OC)ccc4[C@H]3CC[C@@]21C	14	-4	10	4	3	x	x	x	x
Clc1ccc(CSc2nnc(-c3cccnc3)o2)cc1	-93*	-1	-2	-3	-3	27	98*	22	99*
CSCCC1NC(=O)N(CC(=O)Nc2ccc(-c3ccccc3)cc2)C1=O (stereo unspecified)	-83*	-8	9	2	0	-22	85*	-5	91*
Cc1ccc2nc(SCC(=O)c3ccc(O)cc3O)[nH]c2c1	11	-6	-6	3	6	x	x	x	x
O=C(O)CSC(C(=O)Nc1ccc(Br)cc1)c1ccccc1 (stereo unspecified)	40	0	3	-5	-2	x	x	x	x
COc1ccccc1-n1cnnc1SCC(=O)NC1CCCC1	x	-2	x	-2	x	x	x	x	x
CCN(CC)CCN1c2ccccc2Sc2ccccc21	23	4	18	4	-25	x	x	x	x
Cc1ccc(S(=O)(=O)Nc2ccc(Nc3ccccc3)cc2)cc1	-97*	1	5	5	-6	67	100*	27	100*
Cc1cccc(NC(=O)C2CC2c2ccccc2)c1C (stereo unspecified)	15	0	-12	-1	4	x	x	x	x
CC(=O)N1CCN(C(=S)Nc2ccc(Oc3ccccc3)cc2)CC1	24	-6	-7	-2	8	x	x	x	x
COC(=O)Cc1ccc(OC(=O)CCS(=O)(=O)c2ccc(Cl)cc2)cc1	15	-2	-7	-5	x	x	x	x	x
OCCNc1ncnc2c1sc1nc(N3CCOCC3)c3c(c12)CCC3	17	12	3	8	0	x	x	x	x
CCc1nc(N=C(N)N)nc2ccccc12	34	-4	u	-6	-2	x	x	x	x
Cc1ccc(-n2cccc2C(=S)N=P(N(C)C)(N(C)C)N(C)C)cc1	-1	-2	59*	0	-13	x	x	x	x
O=C(COc1ccc(Br)cc1)Nc1ccc(S(=O)(=O)Nc2ccccn2)cc1	-87*	-3	4	0	-21	12	94*	-21	98*
CCCCCCCNC(=O)C1(CC2CC(c3cccc(Br)c3)=NO2)CCN(C(=O)Cc2ccc(F)cc2)CC1 (stereo unspecified)	x	-10	x	10	x	x	x	x	x
C/C(=N\OC(=O)c1cccc(C(F)(F)F)c1)c1sc(-c2ccccc2)nc1C	13	11	-20	-4	-7	x	x	x	x
Cc1ccc(-c2c[n+](CC(=O)c3ccc(Br)cc3)c3n2CCCCC3)cc1	20	18	74*	0	-5	x	x	x	x
COc1ccc(/C=N/Nc2ccc(C(=O)O)cc2)c(OC)c1OC	-92*	-3	-6	-2	-14	0	95*	-7	96*
N#Cc1c(N)nc(SCC(=O)C23CC4CC(CC(C4)C2)C3)c(C#N)c1-c1ccc(Cl)cc1	12	7	6	-2	-1	x	x	x	x
CC1(c2ccccc2)NC(=O)N(CC(=O)Nc2ccccc2C(=O)N2CCCCC2)C1=O (stereo unspecified)	13	2	-2	0	x	x	x	x	x
CC(=O)c1ccc(NCCC(=O)c2ccccc2)cc1	-83*	-12	-5	-7	3	18	93*	9	95*
SMILES	AI-2 QS mod	UBC13 inh	T cruzi inh	PP1 inh	pCIP destab	JMH597 growth rt	BB721 const-QS lum	BB721 growth	JMH597 AI-2 mod
Cc1ccc(OCc2nc(-c3cccnc3)no2)cc1C	-94*	2	1	0	2	2	98*	3	99*
Cc1ccc(NC(=O)CN2C(=O)NC(C)(c3ccc(Cl)cc3)C2=O)cc1 (stereo unspecified)	-88*	-2	0	2	-5	0	89*	9	94*
CCCc1nnc(NC(=O)Cn2cnc3ccccc3c2=O)s1	-86*	5	-23	-2	0	14	96*	15	96*
O=C(NCc1ccccc1)c1nc2ccccc2s1	u	-3	-7	-3	1	-3	91*	-38	94*
O=C(NCCO)c1nc2ccccc2s1	9	-2	-12	-2	-5	x	x	x	x
NS(=O)(=O)c1ccc(NC(=O)CSc2ncnc3ccccc23)cc1	41	23	-6	-5	15	x	x	x	x
CN1CCN(c2nc(-c3ccccn3)nc3ccccc23)CC1	9	-7	13	-3	4	x	x	x	x
CCOc1ccc(NC(=O)CN2C(=O)NC(C)(c3ccc(OC(F)F)cc3)C2=O)cc1 (stereo unspecified)	-93*	-2	11	0	-12	41	94*	57*	96*
Cc1ccc(-c2nn(-c3ccccc3)cc2C2CC(c3cccs3)=NN2C(=O)CCCC(=O)O)cc1 (stereo unspecified)	26	0	-1	12	-2	x	x	x	x
Cc1ccccc1OCCNC(=O)/C=C/c1ccccc1	-82*	6	3	-2	-10	-28	94*	-12	96*
CCCCOC(=O)NS(=O)(=O)c1sc(CC(C)C)cc1-c1ccc(Cn2c(CC)nc3c(C)cc(C)nc32)cc1	x	-8	x	6	x	x	x	x	x
CCCCCCCCN1[C@@H](CC(=O)OC)c2cc(F)ccc2S1(=O)=O	4	8	11	0	x	x	x	x	x
O=C(Nc1ccccc1F)C1CC1c1ccccc1 (stereo unspecified)	-84*	9	-3	-1	-14	2	92*	-27	93*
CC(NC(=O)c1ccccc1)c1nnc(SCC(=O)NC2CCCC2)n1C (stereo unspecified)	10	-3	-13	-7	1	x	x	x	x
CCc1ccc(O)c(-c2cc(C(=O)Nc3cccnc3)[nH]n2)c1	-94*	18	-11	-4	-2	-13	97*	3	97*
C=CCNC(=O)C1CCN(S(=O)(=O)c2ccc3ccccc3c2)CC1	-81*	-8	0	0	2	5	59	-28	99*
